Activity calls are given as the source filed them. The rule behind the calls is not given here.
These molecules were tested on HL-60 (assay: Induction of apoptosis in human HL60 cells assessed as early apoptotic cells at 0.3 uM after 6 hrs using Annexin-V-FITC/propidium iodide staining by flow cytometry (reference value: 6%)). Conditions: not given.
Type: functional
Procedure, shortened: (§1)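 HL-60 cells (1 × 10^6/ml) treated 6 h at varied concentrations; camptothecin 4 μM 6 h positive control. AnnexinV-FITC and propidium iodide staining per kit; FL-1 versus FL-2 flow cytometry with quadrant statistics for apoptotic and necrotic populations; representative of three experiments.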
For CCCCOC(=O)[C@@]1(C)C(=O)C(C#N)=C[C@]2(C)[C@H]3C(=O)C=C4[C@@H]5[C@@H](C)[C@H](C)CC[C@]5(C)CC[C@@]4(C)[C@]3(C)CC[C@@H]12, the Activity was 15%.

Each molecule was assayed on HeLa (assay: Cytotoxicity against human HeLa cells after 48 hrs by MTT assay). Conditions: not given.
Type: functional, cell-based
Procedure, shortened: (§2)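 HL-60 (2 × 10^4/200 μl) or HeLa (1 × 10^4/200 μl) in RPMI-1640/MEM, 10% FCS, 37 °C, 5% CO2; treated 0.1–50 μM for 48 h, DMSO vehicle <0.2%. MTT added final 3 h; formazan dissolved in DMSO, OD 570 nm (reference 620 nm). IC50 as 50% viability versus untreated control; three experiments, CV <10%.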
Molecule CCCCOC(=O)[C@]1(C)[C@@H]2CC[C@]3(C)[C@H](C(=O)C=C4[C@@H]5[C@@H](C)[C@H](C)CC[C@]5(C)CC[C@]43C)[C@@]2(C)CC[C@H]1OC(C)=O has an IC50 of 40 µM.
Work on CCCCOC(=O)[C@@]1(C)C(=O)C(C#N)=C[C@]2(C)[C@H]3C(=O)C=C4[C@@H]5[C@@H](C)[C@H](C)CC[C@]5(C)CC[C@@]4(C)[C@]3(C)CC[C@@H]12 yielded an IC50 of 3 µM.

These molecules were tested on HL-60 (assay: Induction of apoptosis in human HL60 cells assessed as nuclear condensation and blebbing at 0.5 to 2 uM after 9 hrs Hoechst 33258 staining by fluorescence microscopy). Conditions: not given.
Type: functional, cell-based
Procedure, shortened: (§3)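 HL-60 cells (2 × 10^6/3 ml) treated 9 h, washed twice in PBS, fixed and stained with Hoechst 33258; nuclear morphology and apoptotic bodies examined by inverted fluorescence microscopy.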
For CCCCOC(=O)[C@@]1(C)C(=O)C(C#N)=C[C@]2(C)[C@H]3C(=O)C=C4[C@@H]5[C@@H](C)[C@H](C)CC[C@]5(C)CC[C@@]4(C)[C@]3(C)CC[C@@H]12, the Activity was “Active”.

What follows are molecules tested on HL-60 (assay: Induction of apoptosis in human HL60 cells assessed as early apoptotic cells at 1 uM after 6 hrs using Annexin-V-FITC/propidium iodide staining by flow cytometry (reference value: 6%)). Conditions: not given.
Type: functional
Procedure, shortened: as §1
CCCCOC(=O)[C@@]1(C)C(=O)C(C#N)=C[C@]2(C)[C@H]3C(=O)C=C4[C@@H]5[C@@H](C)[C@H](C)CC[C@]5(C)CC[C@@]4(C)[C@]3(C)CC[C@@H]12 was tested, and the Activity was 20%.

The molecules below were run on HL-60 (assay: Induction of apoptosis in human HL60 cells assessed as late apoptotic cells at 2 uM after 6 hrs using Annexin-V-FITC/propidium iodide staining by flow cytometry (reference value: 1%)). Conditions: not given.
Type: functional
Procedure, shortened: as §1
CCCCOC(=O)[C@@]1(C)C(=O)C(C#N)=C[C@]2(C)[C@H]3C(=O)C=C4[C@@H]5[C@@H](C)[C@H](C)CC[C@]5(C)CC[C@@]4(C)[C@]3(C)CC[C@@H]12 was tested, and the Activity was 1%.

The molecules below were run on HL-60 (assay: Cell cycle arrest in human HL60 cells assessed as accumulation at sub-G1 phase at 4 uM after 18 hrs by flow cytometry relative to control). Conditions: not given.
Type: functional
Procedure, shortened: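 HL-60 cells at 1 × 10^6/ml exposed 18 h; camptothecin 4 μM for 6 h as positive control. Cells pelleted 160 × g 5 min, PBS-washed, fixed in cold 70% alcohol overnight at −20 °C, RNase (400 μg/ml) digested, PI-stained; flow cytometry, hypo-diploid (<2n DNA) sub-G0/G1 fraction scored as apoptotic.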
Molecule CCCCOC(=O)[C@@]1(C)C(=O)C(C#N)=C[C@]2(C)[C@H]3C(=O)C=C4[C@@H]5[C@@H](C)[C@H](C)CC[C@]5(C)CC[C@@]4(C)[C@]3(C)CC[C@@H]12 has an Activity of 96%.

What follows are molecules tested on HL-60 (assay: Induction of apoptosis in human HL60 cells assessed as increase in scattered apoptotic bodies formation at 0.5 uM after 9 hrs using Hoechst 33258 staining by fluorescence microscopy). Conditions: not given.
Type: functional, cell-based
Procedure, shortened: as §3
CCCCOC(=O)[C@@]1(C)C(=O)C(C#N)=C[C@]2(C)[C@H]3C(=O)C=C4[C@@H]5[C@@H](C)[C@H](C)CC[C@]5(C)CC[C@@]4(C)[C@]3(C)CC[C@@H]12 was tested, and the Activity was “Active”.

Each molecule was assayed on HL-60 (assay: Induction of apoptosis in human HL60 cells assessed as early apoptotic cells at 4 uM after 6 hrs using Annexin-V-FITC/propidium iodide staining by flow cytometry (reference value: 6%)). Conditions: not given.
Type: functional
Procedure, shortened: as §1
With CCCCOC(=O)[C@@]1(C)C(=O)C(C#N)=C[C@]2(C)[C@H]3C(=O)C=C4[C@@H]5[C@@H](C)[C@H](C)CC[C@]5(C)CC[C@@]4(C)[C@]3(C)CC[C@@H]12 the Activity was 26%.

What follows are molecules tested on HL-60 (assay: Induction of apoptosis in human HL60 cells assessed as induction of morphological changes after 9 hrs by scanning electron microscopy). Conditions: not given.
Type: functional, cell-based
Procedure, shortened: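 HL-60 seeded 2 × 10^5/ml in medium with 10% FCS, treated at 0.5 and 2 μM (DMSO stock; vehicle-only controls) for 9 h at 37 °C. Fixed 2.5% glutaraldehyde in 0.1 M phosphate pH 7.2 at 4 °C 1 h, post-fixed 1% OsO4 1 h, acetone-dehydrated, critical-point dried, gold-coated; surface ultrastructure by scanning electron microscopy.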
For CCCCOC(=O)[C@@]1(C)C(=O)C(C#N)=C[C@]2(C)[C@H]3C(=O)C=C4[C@@H]5[C@@H](C)[C@H](C)CC[C@]5(C)CC[C@@]4(C)[C@]3(C)CC[C@@H]12, the Activity was “Dose-dependent effect”.

The molecules below were run on HL-60 (assay: Induction of apoptosis in human HL60 cells assessed as DNA ladder formation at 1 uM after 9 hrs by agarose gel electrophoresis). Conditions: not given.
Type: functional, cell-based
Procedure, shortened: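 HL-60 cells (2 × 10^6) treated 9 h; untreated negative control, camptothecin 4 μM positive control. Cells washed in PBS with 10 mM EDTA, lysed, genomic DNA extracted, precipitated, washed in 80% alcohol, dissolved in TE; run on 1.6% agarose at 50 V, ethidium bromide stained for laddering.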
CCCCOC(=O)[C@@]1(C)C(=O)C(C#N)=C[C@]2(C)[C@H]3C(=O)C=C4[C@@H]5[C@@H](C)[C@H](C)CC[C@]5(C)CC[C@@]4(C)[C@]3(C)CC[C@@H]12 was tested, and the Activity was “Active”.

These molecules were tested on HL-60 (assay: Induction of apoptosis in human HL60 cells assessed as late apoptotic cells at 0.3 uM after 6 hrs using Annexin-V-FITC/propidium iodide staining by flow cytometry (reference value: 1%)). Conditions: not given.
Type: functional
Procedure, shortened: as §1
Work on CCCCOC(=O)[C@@]1(C)C(=O)C(C#N)=C[C@]2(C)[C@H]3C(=O)C=C4[C@@H]5[C@@H](C)[C@H](C)CC[C@]5(C)CC[C@@]4(C)[C@]3(C)CC[C@@H]12 yielded an Activity of 3%.

Each molecule was assayed on HL-60 (assay: Induction of apoptosis in human HL60 cells assessed as early apoptotic cells at 2 uM after 6 hrs using Annexin-V-FITC/propidium iodide staining by flow cytometry (reference value: 6%)). Conditions: not given.
Type: functional
Procedure, shortened: as §1
Molecule CCCCOC(=O)[C@@]1(C)C(=O)C(C#N)=C[C@]2(C)[C@H]3C(=O)C=C4[C@@H]5[C@@H](C)[C@H](C)CC[C@]5(C)CC[C@@]4(C)[C@]3(C)CC[C@@H]12 has an Activity of 24%.

Each molecule was assayed on HL-60 (assay: Induction of apoptosis in human HL60 cells assessed as late apoptotic cells at 4 uM after 6 hrs using Annexin-V-FITC/propidium iodide staining by flow cytometry (reference value: 1%)). Conditions: not given.
Type: functional
Procedure, shortened: as §1
CCCCOC(=O)[C@@]1(C)C(=O)C(C#N)=C[C@]2(C)[C@H]3C(=O)C=C4[C@@H]5[C@@H](C)[C@H](C)CC[C@]5(C)CC[C@@]4(C)[C@]3(C)CC[C@@H]12 showed an Activity of 1%.

What follows are molecules tested on HL-60 (assay: Induction of apoptosis in human HL60 cells assessed as late apoptotic cells at 1 uM after 6 hrs using Annexin-V-FITC/propidium iodide staining by flow cytometry (reference value: 1%)). Conditions: not given.
Type: functional
Procedure, shortened: as §1
CCCCOC(=O)[C@@]1(C)C(=O)C(C#N)=C[C@]2(C)[C@H]3C(=O)C=C4[C@@H]5[C@@H](C)[C@H](C)CC[C@]5(C)CC[C@@]4(C)[C@]3(C)CC[C@@H]12 was tested, and the Activity was 2%.

These molecules were tested on HL-60 (assay: Cytotoxicity against human HL60 cells after 48 hrs by MTT assay). Conditions: HL-60, 48 h.
Type: functional, cell-based
Procedure, shortened: as §2
With CCCCOC(=O)[C@]1(C)[C@@H]2CC[C@]3(C)[C@H](C(=O)C=C4[C@@H]5[C@@H](C)[C@H](C)CC[C@]5(C)CC[C@]43C)[C@@]2(C)CC[C@H]1OC(C)=O the IC50 was 30 µM.
Work on CCCCOC(=O)[C@@]1(C)C(=O)C(C#N)=C[C@]2(C)[C@H]3C(=O)C=C4[C@@H]5[C@@H](C)[C@H](C)CC[C@]5(C)CC[C@@]4(C)[C@]3(C)CC[C@@H]12 yielded an IC50 of 0.67 µM.

From ChEMBL document CHEMBL1759852, “A comparative study of proapoptotic potential of cyano analogues of boswellic acid and 11-keto-boswellic acid” (Eur J Med Chem, 2011)
